Laboratory results from ChEMBL document CHEMBL1131443, “Development of dual-acting agents for thromboxane receptor antagonism and thromboxane synthase inhibition. 3. Synthesis and biological activities of oxazolecarboxamide-substituted omega-phenyl-omega-(3-pyridyl)alkenoic acid derivatives and related compounds” (J Med Chem, 1998).

Experiments:
Homo sapiens = species on record: Homo sapiens; experiment: Inhibition of U-46,619 (1 uM)-induced platelet aggregation in human platelet-rich plasma(PRP); assay type: functional
Method in brief: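 Citrated blood (1/10 volume 3.8% trisodium citrate) from volunteers free of platelet-affecting medication for 10 days; PRP spun at 100g for 12 min. Compound or vehicle preincubated with PRP for 1 min at 37 °C. Aggregation induced with U46619 and followed for 3 min.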

Thromboxane-A synthase = target: T1, Thromboxane-A synthase (Homo sapiens, UniProt P24557); experiment: In vitro for inhibitory activity against thromboxane synthase
T1 sequence (P24557 whole entry): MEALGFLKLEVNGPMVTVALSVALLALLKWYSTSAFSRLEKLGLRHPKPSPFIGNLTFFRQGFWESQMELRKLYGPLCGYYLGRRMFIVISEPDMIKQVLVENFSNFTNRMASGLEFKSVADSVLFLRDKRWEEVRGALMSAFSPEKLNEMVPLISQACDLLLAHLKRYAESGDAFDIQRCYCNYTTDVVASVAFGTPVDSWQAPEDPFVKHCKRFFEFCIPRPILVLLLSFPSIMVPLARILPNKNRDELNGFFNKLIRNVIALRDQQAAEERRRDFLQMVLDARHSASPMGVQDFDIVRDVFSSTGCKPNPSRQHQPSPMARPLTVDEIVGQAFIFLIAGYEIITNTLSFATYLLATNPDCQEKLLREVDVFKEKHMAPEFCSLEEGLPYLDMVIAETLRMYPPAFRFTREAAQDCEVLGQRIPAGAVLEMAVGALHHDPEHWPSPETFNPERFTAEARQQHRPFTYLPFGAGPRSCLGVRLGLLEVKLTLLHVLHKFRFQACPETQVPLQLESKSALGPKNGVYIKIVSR
Method in brief: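 Compound or vehicle incubated with whole human blood for 30 min at 37 °C, then serum was prepared. Serum TXB2, the stable TXA2 metabolite, was measured by radioimmunoassay. Run in triplicate.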

Thromboxane A2 receptor = target: T2, Thromboxane A2 receptor (Homo sapiens, UniProt P21731); experiment: In vitro for antagonistic activity against […]; assay type: functional
T2 sequence (P21731 whole entry): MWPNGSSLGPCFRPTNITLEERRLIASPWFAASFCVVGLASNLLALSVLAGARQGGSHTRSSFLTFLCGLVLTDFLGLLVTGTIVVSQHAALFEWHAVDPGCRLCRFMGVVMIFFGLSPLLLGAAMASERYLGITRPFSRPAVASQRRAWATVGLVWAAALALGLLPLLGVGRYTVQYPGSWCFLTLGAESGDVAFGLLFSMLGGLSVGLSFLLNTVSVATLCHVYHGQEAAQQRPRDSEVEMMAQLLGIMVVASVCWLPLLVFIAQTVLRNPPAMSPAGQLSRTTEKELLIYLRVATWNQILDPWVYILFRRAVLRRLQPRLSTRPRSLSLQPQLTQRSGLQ
Method in brief: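 Buffer was 10 mM Hepes, 2 mM CHAPS and 10 μM indomethacin, pH 7.4. Competitor range 10^-10 to 10^-5 M; incubation 30 °C for 30 min; stopped with ice-cold 25 mM Tris pH 7.4 and filtered. Nonspecific binding taken with 10 μM SQ29548. Run in triplicate.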

| Compound | IC50 (Homo sapiens) [nM] | IC50 (Thromboxane-A synthase) [nM] | Kd (Thromboxane A2 receptor) [nM] |
| --- | --- | --- | --- |
| O=C(O)CCCC/C=C(\c1ccc(-c2nc(C(=O)NCCCCOc3ccccc3)co2)cc1)c1cccnc1 | 500 |  |  |
| O=C(O)CCCC/C=C(\c1ccc(-c2nc(C(=O)NCCCCC3CCCCC3)co2)cc1)c1cccnc1 | 400 |  |  |
| O=C(O)CCCCO/N=C(/c1cccnc1)c1cccc(C(F)(F)F)c1 [RIDOGREL] |  | 14.7 | 8000 |
| CC(OCCCNC(=O)c1coc(-c2ccc(/C(=C\CCCCC(=O)O)c3cccnc3)cc2)n1)C1CCCCC1 (configuration not stated) | 5000 |  |  |
| O=C(O)CCCC/C=C(\c1ccc(-c2nc(C(=O)NCCCN3CCOCC3)co2)cc1)c1cccnc1 |  | 50.8 |  |
| O=C(O)CCCC/C=C(\c1ccc(-c2nc(C(=O)NCCOCC3CCCCC3)co2)cc1)c1cccnc1 |  | 36.7 | 43.3 |
| CCOCCCNC(=O)c1coc(-c2ccc(/C(=C\CCCCC(=O)O)c3cccnc3)cc2)n1 |  |  | 1400 |
| O=C(O)CCCC/C=C(\c1ccc(-c2nc(C(=O)NCCOCc3ccccc3)co2)cc1)c1cccnc1 |  | 47.5 | 156 |

The next lines start with the values.

| IC50 (Homo sapiens) [nM] | IC50 (Thromboxane-A synthase) [nM] | Kd (Thromboxane A2 receptor) [nM] | Compound |
| --- | --- | --- | --- |
|  | 2.7 | 119 | COc1ccc(CCCNC(=O)c2coc(-c3ccc(/C(=C\CCCCC(=O)O)c4cccnc4)cc3)n2)cc1 |
| 5000 |  |  | O=C(O)CCCC/C=C(\c1ccc(-c2nc(C(=O)N[C@@H]3C[C@H]3c3ccccc3)co2)cc1)c1cccnc1 |
|  | 9.4 | 82.4 | O=C(O)CCCC/C=C(\c1ccc(-c2nc(C(=O)NCCc3ccccc3)co2)cc1)c1cccnc1 |
| 4000 |  |  | O=C(O)CCCC/C=C(\c1ccc(-c2nc(C(=O)NS(=O)(=O)c3ccc(Cl)cc3)co2)cc1)c1cccnc1 |
